The source of these data is ChEMBL document CHEMBL2046290, “Ureido-substituted sulfamates show potent carbonic anhydrase IX inhibitory and antiproliferative activities against breast cancer cell lines” (Bioorg Med Chem Lett, 2012).

For assay [1], the system named is SK-BR-3. Kind of assay: Antiproliferative activity against human SKBR3 cells at 100 uM after 5 days by SRB assay under normoxic condition. It counts as functional, cell-based. In short, it runs like this: (§1)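 Cells seeded at 1 × 10^3 per well, adhered 48 h, medium removed, then exposed to compound at 100 μM. After 5 days, growth measured by SRB: fixed with cold 25% TCA 1 h at 4 °C, stained with SRB in 1% acetic acid 30 min at room temperature, dye solubilised in 10 mM Tris pH 10.5, read at 540. Values expressed relative to untreated control (1.0).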

The test system of assay [2] is MCF7. Kind of assay: Antiproliferative activity against human MCF7 cells after 5 days by SRB assay under hypoxic condition. It counts as functional, cell-based. In short, it runs like this: (§2)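 MCF7 seeded at 3 × 10^3 per well, adhered 48 h, then equilibrated 6 h at 0.5% O2 in a hypoxia station. Compounds added in hypoxic medium across 0.1–100 μM. After 5 days, proliferation measured by SRB: cold 25% TCA fixation 1 h at 4 °C, SRB in 1% acetic acid 30 min, solubilised in 10 mM Tris pH 10.5, read at 540.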
In general terms: Sulforhodamine B stains cellular protein and so reports cell mass.

Assay [3] deals with MCF7. Kind of assay: Antiproliferative activity against human MCF7 cells at 30 uM after 5 days by SRB assay under hypoxic condition. It counts as functional, cell-based. In short, it runs like this: as §2
The test system of assay [4] is ZR-75-1. Nature of the assay: Antiproliferative activity against human ZR-75-1 cells at 100 uM after 5 days by SRB assay under normoxic condition. It counts as functional, cell-based. In short, it runs like this:
as §1

For assay [5], the system named is MDA-MB-361. Nature of the assay: Antiproliferative activity against human MDA-MB-361 cells at 100 uM after 5 days by SRB assay under normoxic condition. It counts as functional, cell-based. In short, it runs like this: as §1
Assay [6] relates to MCF7. Nature of the assay: Antiproliferative activity against human MCF7 cells at 10 uM after 5 days by SRB assay under hypoxic condition. It counts as functional, cell-based. In short, it runs like this:
as §2

Assay [7] relates to MCF-10A. Nature of the assay: Antiproliferative activity against human MCF10A cells at 100 uM after 5 days by SRB assay under normoxic condition. It counts as functional, cell-based. In short, it runs like this: as §1
In assay [8] the target is Carbonic anhydrase 9 (Homo sapiens, UniProt Q16790). Nature of the assay: Inhibition of human carbonic anhydrase 9 preincubated for 15 mins measured for 10 to 100 sec using phenol red indicator-based stopped flow assay. In short, it runs like this: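 In-house recombinant human enzyme; stopped-flow CO2 hydration at 1.7–17 mM CO2, with 0.2 mM phenol red read at 557 nm in 20 mM Hepes pH 7.5 and 20 mM Na2SO4. Inhibitor (diluted from 0.1 mM aqueous stock to 0.01 nM) preincubated with enzyme 15 min at room temperature. Initial rates taken over 10–100 s, uncatalysed rate subtracted. Ki by non-linear least squares, mean of at least three determinations.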

Active and inactive are the calls of the source. The calls are words filed in the database; no cut-off is given here.

Regarding `NS(=O)(=O)Oc1ccc(NC(=O)NCCc2ccccc2)cc1`, the outcome in assay [1], in assay [3], in assay [4], in assay [5], in assay [6] and in assay [7] was Active. In addition, the Activity result in assay [2] is “Dose-dependent effect”.
For `NS(=O)(=O)Oc1ccc(NC(=O)Nc2ccc(Oc3ccccc3)cc2)cc1`, the result in assay [1], in assay [3], in assay [4], in assay [5], in assay [6] and in assay [7] was Active. For the same compound, the Activity result in assay [2] is “Dose-dependent effect”.
With `Cc1cc(C)cc(NC(=O)Nc2ccc(OS(N)(=O)=O)cc2)c1`, the outcome in assay [1], in assay [3], in assay [4], in assay [5], in assay [6] and in assay [7] was Active.
Turning to `NS(=O)(=O)Oc1ccc(NC(=O)Nc2c(F)c(F)c(F)c(F)c2F)cc1`, the result in assay [1], in assay [3], in assay [4], in assay [5], in assay [6] and in assay [7] was Active. The Activity entry in assay [2] is “Dose-dependent effect”.
Take `CCOC(=O)c1cccc(NC(=O)Nc2ccc(OS(N)(=O)=O)cc2)c1`: the Ki in assay [8] is 12 nM.
Consider `NS(=O)(=O)Oc1ccc(NC(=O)Nc2ccc([N+](=O)[O-])cc2)cc1`, for which the outcome in assay [1], in assay [3], in assay [4], in assay [5], in assay [6] and in assay [7] was Active. The Activity result in assay [2] is “Dose-dependent effect”.
Take `NS(=O)(=O)Oc1ccc(NC(=O)Nc2ccc(F)cc2)cc1`: the result in assay [1], in assay [3], in assay [4], in assay [5], in assay [6] and in assay [7] was Active. Besides, the Activity result in assay [2] is “Dose-dependent effect”.
For the compound `CCOC(=O)c1ccc(NC(=O)Nc2ccc(OS(N)(=O)=O)cc2)cc1`, in assay [8], the Ki was determined as 8 nM.
Consider `COc1ccc(NC(=O)Nc2ccc(OS(N)(=O)=O)cc2)cc1`, for which the result in assay [1], in assay [3], in assay [4], in assay [5], in assay [6] and in assay [7] was Active. For the same compound, the Activity entry in assay [2] was “Dose-dependent effect”.
Regarding `NS(=O)(=O)Oc1ccc(NC(=O)NCCc2cccc3ccccc23)cc1`, the Ki in assay [8] amounted to 15 nM. This counts as double-digit nanomolar.
Turning to `NS(=O)(=O)Oc1ccc(NC(=O)Nc2ccc(Cl)cc2)cc1`, the outcome in assay [1], in assay [3], in assay [4], in assay [5], in assay [6] and in assay [7] was Active. Also, the Activity result in assay [2] is “Dose-dependent effect”.
For the compound `CCOC(=O)c1ccccc1NC(=O)Nc1ccc(OS(N)(=O)=O)cc1`, affinity in assay [8] was put at a Ki of 8 nM.
On the same count and under the same terms, then `NS(=O)(=O)Oc1ccc(NC(=O)Nc2ccc(Cc3ccccc3)cc2)cc1`, with 16 nM.
Still for that read-out and setting: then `CC(C)(C)OC(=O)N1CCC(NC(=O)Nc2ccc(OS(N)(=O)=O)cc2)CC1`, with 7 nM.
As to `CN(C)c1ccc(NC(=O)Nc2ccc(OS(N)(=O)=O)cc2)cc1`, the result in assay [1], in assay [3], in assay [4], in assay [5], in assay [6] and in assay [7] was Active. The Activity entry in assay [2] is “Dose-dependent effect”.

The Ki is a measure of affinity in units of concentration, obtained from inhibition or displacement. Read a high Ki as lower affinity.
